How the values were obtained:
[1] = Selectivity ratio of IC50 for african green monkey Vero cells to IC50 for Trypanosoma brucei MITat 427 clone 221a trypomastigotes; type: ADME, cell-based; conditions: read-out: Ratio IC50
Procedure, shortened: (§1)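 Selectivity index was calculated as the IC50 in Vero cells divided by the IC50 in the parasite.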

Leishmania donovani = experiment: Antileishmanial activity against Leishmania donovani S1 promastigotes after 72 hrs by alamar blue assay; type: functional, organism-based; conditions: S1, 72 h
Trypanosoma cruzi = experiment: Antitrypanosomal activity against Trypanosoma cruzi clone CL-Brener epimastigotes after 14 days by alamar blue assay; type: functional, organism-based; conditions: 336 h
Vero [2] = experiment: Cytotoxicity against african green monkey Vero cells at 4.76 ug/ml after 48 hrs by neutral red assay; type: cell-based; conditions: chlorocebus sabaeus
Trypanosoma brucei = experiment: Antitrypanosomal activity against Trypanosoma brucei MITat 427 clone 221a trypomastigotes after 3 days by alamar blue assay; type: functional, organism-based; conditions: 72 h
[3] = Selectivity ratio of IC50 for african green monkey Vero cells to IC50 for Leishmania donovani S1 promastigotes; type: ADME, cell-based; conditions: Vero cells versus Leishmania donovani S1 promastigotes, read-out: Ratio IC50; procedure, shortened: as §1
Vero [4] = experiment: Cytotoxicity against african green monkey Vero cells after 48 hrs by neutral red assay; type: cell-based; conditions: chlorocebus sabaeus
[5] = Selectivity ratio of IC50 for african green monkey Vero cells to IC50 for Trypanosoma cruzi clone CL-Brener epimastigotes; type: ADME, cell-based; conditions: read-out: Ratio IC50; procedure, shortened: as §1

Compound	selectivity ratio [1]	IC50 (Leishmania donovani)	IC50 (Trypanosoma cruzi)	Activity (Vero [2])	IC50 (Trypanosoma brucei)	selectivity ratio [3]	IC50 (Vero [4])	selectivity ratio [5]
c1ccc(CNCCCNCc2ccccc2)cc1	> 3	11000 nM	> 10000 nM	Non-toxic	6450 nM	> 27	–	–
COc1ccc(CNCCCNCc2ccc(OC)cc2)cc1	> 7	1240 nM	> 10000 nM	Non-toxic	2040 nM	> 12	–	–
COc1ccc(CNCCCCCCNCc2ccc(OC)cc2)cc1	60	6730 nM	> 10000 nM	–	220 nM	2	8.32 µM	–
COc1ccc(CNCCCCCCCCNCc2ccc(OC)c(O)c2)cc1O	> 2	44400 nM	> 10000 nM	Non-toxic	5500 nM	> 0.3	–	–
COc1ccc(CNCCCCCCCCCCNCc2ccc(OC)cc2)cc1	–	1450 nM	2300 nM	Non-toxic	> 10000 nM	> 8	–	> 5
C[C@@H]1[C@H](O)[C@@H](C)/C=C/C=C/C=C/C=C/C=C/C=C/C=C/[C@H](O[C@@H]2O[C@H](C)[C@@H](O)[C@H](N)[C@@H]2O)C[C@@H]2O[C@](O)(C[C@@H](O)C[C@@H](O)[C@H](O)CC[C@@H](O)C[C@@H](O)CC(=O)O[C@H]1C)C[C@H](O)[C@H]2C(=O)O [AMPHOTERICIN B]	–	320 nM	–	–	–	–	–	–
COc1ccc(CNCCCNCc2ccc(OC)c(O)c2)cc1O	–	> 100000 nM	> 10000 nM	Non-toxic	> 10000 nM	–	–	–
CC1CS(=O)(=O)CCN1/N=C/c1ccc([N+](=O)[O-])o1 (centres undefined) [NIFURTIMOX]	–	–	2100 nM	–	1700 nM	–	–	–
COc1cc(CNCCCCCCCCNCc2ccc(OCc3ccccc3)c(OC)c2)ccc1OCc1ccccc1	24	220 nM	820 nM	–	190 nM	21	2.7 µM	6
COc1cc(CNCCCCCCCCCCNCc2ccc(OCc3ccccc3)c(OC)c2)ccc1OCc1ccccc1	> 67	1200 nM	800 nM	Non-toxic	110 nM	> 6	–	> 10
COc1ccc(CNCCCCCCCCCCNCc2ccc(OC)c(O)c2)cc1O	> 11	4500 nM	> 10000 nM	Non-toxic	960 nM	> 2	–	–
COc1ccc(CNCCCCCCNCc2ccc(OC)c(O)c2)cc1O	–	43800 nM	> 10000 nM	Non-toxic	> 10000 nM	> 0.3	–	–
COc1cc(CNCCCNCc2ccc(OCc3ccccc3)c(OC)c2)ccc1OCc1ccccc1	35	230 nM	810 nM	–	190 nM	29	6.65 µM	8
COc1ccc(CNCCCCCCCCNCc2ccc(OC)cc2)cc1	> 2	1560 nM	> 10000 nM	Non-toxic	5500 nM	> 5	–	–
COc1cc(CNCCCCCCNCc2ccc(OCc3ccccc3)c(OC)c2)ccc1OCc1ccccc1	> 44	210 nM	740 nM	Non-toxic	190 nM	> 40	–	> 11
COc1cc(CNCCCCNCc2ccc(OCc3ccccc3)c(OC)c2)ccc1OCc1ccccc1	52	240 nM	730 nM	–	170 nM	37	2.7 µM	12
COc1ccc(CNCCCCNCc2ccc(OC)cc2)cc1	> 5	8520 nM	> 10000 nM	Non-toxic	3200 nM	> 2	–	–
COc1ccc(CNCCCCNCc2ccc(OC)c(O)c2)cc1O	–	> 100000 nM	> 10000 nM	Non-toxic	> 10000 nM	–	–	–

Source: ChEMBL document CHEMBL1949539, “Synthesis and antikinetoplastid activity of a series of N,N'-substituted diamines” (Bioorg Med Chem Lett, 2012)
